Experimental findings from ChEMBL document CHEMBL1136894, “New antituberculotics originated from salicylanilides with promising in vitro activity against atypical mycobacterial strains” (Bioorg Med Chem, 2009) are described below.

≈ marks a conversion by molar mass, not a printed value.

For series [1], the system named is Mycobacterium tuberculosis. Briefly: Antimycobacterial activity against Mycobacterium tuberculosis CNCTC My 331/88 after 14 days. The series is classed as functional. As to conditions: CNCTC My 331/88, 336 h. In a few lines:
(§1)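 Broth dilution in Sula semisynthetic medium, compounds added as DMSO solutions at 250, 125, 62, 32, 16, 8, 4, 2 and 1. Strains came from the Czech National Collection of Type Cultures; the M. tuberculosis inoculum was diluted 10^-3. Cultures were incubated at 37 °C, and MIC was read after 7, 14 and 21 days.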

The test system of series [2] is Mycobacterium tuberculosis. Nature of the series: Antimycobacterial activity against Mycobacterium tuberculosis CNCTC My 331/88 after 21 days. Type of series: functional. As to conditions: CNCTC My 331/88, 504 h. The essentials:
as §1

Series [3] has as its system Mycobacterium avium. Nature of the series: Antimycobacterial activity against Mycobacterium avium CNCTC My 330/88 after 14 days. Type of series: functional. As to conditions: CNCTC My 330/88, 336 h. In a few lines: as §1
Series [4] deals with Mycobacterium avium. Briefly: Antimycobacterial activity against Mycobacterium avium CNCTC My 330/88 after 21 days. Type of series: functional. The conditions noted are these: CNCTC My 330/88, 504 h. The essentials:
as §1

Series [5] relates to Mycobacterium kansasii. Briefly: Antimycobacterial activity against Mycobacterium kansasii CNCTC My 235/80 after 7 days. The series is classed as functional. The conditions noted are these: CNCTC My 235/80, 168 h. In a few lines: (§2)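 Compounds were added as DMSO solutions to Sula semisynthetic medium at 250, 125, 62, 32, 16, 8, 4, 2 and 1 µmol/L. Two M. kansasii strains were used: CNCTC My 235/80 and clinical isolate 6509/96, each with strain dilution 10^-4. Incubation was at 37 °C, and MIC was read at 7, 14 and 21 days.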

Series [6] has as its system Mycobacterium kansasii. Briefly: Antimycobacterial activity against Mycobacterium kansasii CNCTC My 235/80 after 14 days. Type of series: functional. The conditions noted are these: CNCTC My 235/80, 336 h. In a few lines:
as §2

Series [7] relates to Mycobacterium kansasii. Nature of the series: Antimycobacterial activity against Mycobacterium kansasii CNCTC My 235/80 after 21 days. The series is classed as functional. The conditions noted are these: CNCTC My 235/80, 504 h. The essentials: as §2
Series [8] deals with Mycobacterium kansasii. Nature of the series: Antimycobacterial activity against Mycobacterium kansasii isolate 6509/96 after 7 days. Type of series: functional. As to conditions: isolate 6509/96, 168 h. In a few lines: as §2
The test system of series [9] is Mycobacterium kansasii. Briefly: Antimycobacterial activity against Mycobacterium kansasii isolate 6509/96 after 14 days. The conditions noted are these: isolate 6509/96, 336 h. Type of series: functional. In a few lines: as §2
In series [10] the test system is Mycobacterium kansasii. Nature of the series: Antimycobacterial activity against Mycobacterium kansasii isolate 6509/96 after 21 days. Type of series: functional. As to conditions: isolate 6509/96, 504 h. In a few lines:
as §2

Series [11] in a line: Lipophilicity, log K by HPLC. Type of series: physicochemical. In a few lines: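 Capacity factors k were measured by RP-HPLC and log k was calculated from them.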

In general, MIC refers to the smallest concentration in the dilution series that meets the test's criterion for growth inhibition. Low values mean greater potency, high ones weaker potency. For `CC(C)[C@H](NC(=O)OCc1ccccc1)C(=O)Oc1ccc(Cl)cc1C(=O)Nc1ccc(Cl)cc1`, the minimal inhibitory concentration (MIC) in series [1] worked out at 4 µM (≈ 2.06 µg/mL); in [2], 4 µM (≈ 2.06 µg/mL); with Mycobacterium avium [3], 16 µM (≈ 8.25 µg/mL); with Mycobacterium avium [4] it was 16 µM (≈ 8.25 µg/mL); in the series on Mycobacterium kansasii [5], 8 µM (≈ 4.12 µg/mL); against Mycobacterium kansasii [6] it was 16 µM (≈ 8.25 µg/mL). For the same compound, the MIC turned out to be 16 µM (≈ 8.25 µg/mL) in the series on Mycobacterium kansasii [7], 8 µM (≈ 4.12 µg/mL) in the series with Mycobacterium kansasii [8], 8 µM (≈ 4.12 µg/mL) with Mycobacterium kansasii [9] and 16 µM (≈ 8.25 µg/mL) in the series on Mycobacterium kansasii [10]. In addition, in series [11], the “log K” value is recorded as 0.9417.

Take `C[C@@H](NC(=O)OCc1ccccc1)C(=O)Oc1ccc(Cl)cc1C(=O)Nc1ccc(Cl)cc1`: the MIC in series [1] was found to be 4 µM (≈ 1.95 µg/mL); in [2], 4 µM (≈ 1.95 µg/mL); in the series with Mycobacterium avium [3], 16 µM (≈ 7.8 µg/mL); in the series with Mycobacterium avium [4] it was 16 µM (≈ 7.8 µg/mL); in the series on Mycobacterium kansasii [5], 8 µM (≈ 3.9 µg/mL); in the series on Mycobacterium kansasii [6], 16 µM (≈ 7.8 µg/mL). Besides, the minimal inhibitory concentration (MIC) is 16 µM (≈ 7.8 µg/mL) against Mycobacterium kansasii [7], 8 µM (≈ 3.9 µg/mL) with Mycobacterium kansasii [8], 8 µM (≈ 3.9 µg/mL) in the series with Mycobacterium kansasii [9] and 16 µM (≈ 7.8 µg/mL) against Mycobacterium kansasii [10]. Further, the “log K” value in series [11] worked out at 0.7294.

In the case of `CC(C)[C@H](NC(=O)OCc1ccccc1)C(=O)Oc1cc(Cl)ccc1C(=O)Nc1ccc(Cl)cc1`, the MIC in series [1] was determined as 4 µM (≈ 2.06 µg/mL); in series [2], 8 µM (≈ 4.12 µg/mL); with Mycobacterium avium [3], 16 µM (≈ 8.25 µg/mL); in the series on Mycobacterium avium [4], 16 µM (≈ 8.25 µg/mL); in the series on Mycobacterium kansasii [5] it was 4 µM (≈ 2.06 µg/mL); against Mycobacterium kansasii [6] it was 8 µM (≈ 4.12 µg/mL). The MIC was found to be 8 µM (≈ 4.12 µg/mL) against Mycobacterium kansasii [7], 4 µM (≈ 2.06 µg/mL) in the series on Mycobacterium kansasii [8], 8 µM (≈ 4.12 µg/mL) in the series with Mycobacterium kansasii [9] and 16 µM (≈ 8.25 µg/mL) against Mycobacterium kansasii [10]. Moreover, in series [11], the “log K” value is recorded as 0.8804.

For the compound `O=C(N[C@@H](Cc1ccccc1)C(=O)Oc1ccc(Cl)cc1C(=O)Nc1ccc(Cl)cc1)OCc1ccccc1`, the minimum inhibitory concentration (MIC) in series [1] was found to be 4 µM (≈ 2.25 µg/mL); in series [2], 4 µM (≈ 2.25 µg/mL); against Mycobacterium avium [3] it was 16 µM (≈ 9.01 µg/mL); with Mycobacterium avium [4] it was 16 µM (≈ 9.01 µg/mL); in the series on Mycobacterium kansasii [5] it was 8 µM (≈ 4.51 µg/mL); against Mycobacterium kansasii [6], 16 µM (≈ 9.01 µg/mL). Further, the MIC was found to be 16 µM (≈ 9.01 µg/mL) in the series with Mycobacterium kansasii [7], 8 µM (≈ 4.51 µg/mL) against Mycobacterium kansasii [8], 16 µM (≈ 9.01 µg/mL) with Mycobacterium kansasii [9] and 16 µM (≈ 9.01 µg/mL) in the series with Mycobacterium kansasii [10]. For the same compound, in series [11], the “log K” value was 1.0971.

Take `NNC(=O)c1ccncc1` [ISONIAZID]: the MIC in [1] was 0.5 µM (≈ 0.0686 µg/mL); in series [2], 0.5 µM (≈ 0.0686 µg/mL); with Mycobacterium avium [3], > 250 µM; against Mycobacterium avium [4] it was > 250 µM; against Mycobacterium kansasii [5] it was > 250 µM; with Mycobacterium kansasii [6] it was > 250 µM. The MIC against Mycobacterium kansasii [7] is > 250 µM; in the series with Mycobacterium kansasii [8], 4 µM (≈ 0.549 µg/mL); in the series on Mycobacterium kansasii [9] it was 8 µM (≈ 1.1 µg/mL); with Mycobacterium kansasii [10], 8 µM (≈ 1.1 µg/mL).

Consider `O=C(CNC(=O)OCc1ccccc1)Oc1ccc(Cl)cc1C(=O)Nc1ccc(Cl)c(Cl)c1`, for which the MIC in series [1] amounted to 1 µM (≈ 0.508 µg/mL); in series [2], 2 µM (≈ 1.02 µg/mL); against Mycobacterium avium [3], 16 µM (≈ 8.12 µg/mL); with Mycobacterium avium [4], 32 µM (≈ 16.2 µg/mL); in the series on Mycobacterium kansasii [5] it was 8 µM (≈ 4.06 µg/mL); in the series with Mycobacterium kansasii [6], 8 µM (≈ 4.06 µg/mL). Further, the MIC against Mycobacterium kansasii [7] was determined as 16 µM (≈ 8.12 µg/mL); against Mycobacterium kansasii [8] it was 8 µM (≈ 4.06 µg/mL); with Mycobacterium kansasii [9], 8 µM (≈ 4.06 µg/mL); against Mycobacterium kansasii [10], 8 µM (≈ 4.06 µg/mL). Also, the “log K” value in series [11] was found to be 0.8639.

For `C[C@@H](NC(=O)OCc1ccccc1)C(=O)Oc1cc(Cl)ccc1C(=O)Nc1ccc(Cl)cc1`, the MIC in series [1] came out at 4 µM (≈ 1.95 µg/mL); in [2] it was 8 µM (≈ 3.9 µg/mL); against Mycobacterium avium [3] it was 16 µM (≈ 7.8 µg/mL); with Mycobacterium avium [4], 16 µM (≈ 7.8 µg/mL); in the series on Mycobacterium kansasii [5], 8 µM (≈ 3.9 µg/mL); against Mycobacterium kansasii [6], 8 µM (≈ 3.9 µg/mL). For the same compound, the MIC in the series on Mycobacterium kansasii [7] worked out at 8 µM (≈ 3.9 µg/mL); in the series with Mycobacterium kansasii [8] it was 4 µM (≈ 1.95 µg/mL); against Mycobacterium kansasii [9], 8 µM (≈ 3.9 µg/mL); against Mycobacterium kansasii [10], 16 µM (≈ 7.8 µg/mL). For the same compound, the “log K” value in series [11] was 0.6334.

Consider `O=C(N[C@H](Cc1ccccc1)C(=O)Oc1ccc(Cl)cc1C(=O)Nc1ccc(Cl)c(Cl)c1)OCc1ccccc1`, for which the MIC in series [1] was 2 µM (≈ 1.2 µg/mL); in series [2], 2 µM (≈ 1.2 µg/mL); in the series with Mycobacterium avium [3] it was 16 µM (≈ 9.57 µg/mL); with Mycobacterium avium [4] it was 32 µM (≈ 19.1 µg/mL); with Mycobacterium kansasii [5], 4 µM (≈ 2.39 µg/mL); in the series with Mycobacterium kansasii [6], 4 µM (≈ 2.39 µg/mL). Also, the MIC with Mycobacterium kansasii [7], against Mycobacterium kansasii [8], in the series with Mycobacterium kansasii [9] and with Mycobacterium kansasii [10] was 8 µM (≈ 4.78 µg/mL) in each case. The “log K” value in [11] is 1.303.
